Data reported in ChEMBL document CHEMBL1255465, “Persistence of uropathogenic Escherichia coli in the face of multiple antibiotics” (Antimicrob Agents Chemother, 2010).
Calls of active or inactive are those of the source. The calls are words filed in the database; no cut-off is given here.

Key:
5637 [1] = test: Cytotoxicity against human 5637 cells assessed as mild induction of cell death by LDH release assay; format: cell-based
5637 [2] = test: Cytotoxicity against human 5637 cells assessed as mild induction of cell death by trypan blue exclusion assay; format: cell-based
Summary of the method: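 Integrity of 5637 cells after drug treatment assessed by 0.4% trypan blue exclusion, following a standard protocol.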

Escherichia coli [3] = test: Antibacterial activity against uropathogenic Escherichia coli UTI89 infected in human 5637 cells assessed as decrease in intracellular bacterial level at 1000 to 2000 ug/ml after 12 hrs by serial dilution method; format: functional, organism-based
Summary of the method: (§1)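 Confluent 5637 monolayers in triplicate infected with UTI89 (24-h static LB culture, type 1 pili) at MOI ~15 and spun 600 × g for 5 min. After 2 h: gentamicin 100 μg/ml for 2 h, then 10 μg/ml for 14 h. Then 12 h with drug at two concentrations. Cells lysed in 0.4% Triton X-100 and plated on LB agar. Titers expressed relative to 800 μg/ml gentamicin. ≥3 independent assays.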

Escherichia coli [4] = test: Antibacterial activity against uropathogenic Escherichia coli UTI89 assessed as degradation of preexisting biofilm after 24 hrs by microscopy; format: functional, organism-based
Summary of the method: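 UTI89 diluted 1:100 into M9 medium and grown statically 48 h at 37°C in microtiter wells. Nonadherent cells removed, fresh M9 ± drug added for 24 h, using the higher of two tested concentrations. Viable bacteria in biofilms visualized by Live/Dead BacLight staining and microscopy.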

Escherichia coli [5] = test: Antibacterial activity against uropathogenic Escherichia coli UTI89 infected in human 5637 cells assessed as decrease in intracellular bacterial level at 1200 to 1600 ug/ml after 12 hrs by serial dilution method; format: functional, organism-based; summary of the method: as §1
Escherichia coli [6] = test: Antibacterial activity against uropathogenic Escherichia coli UTI89 assessed as inhibition of biofilm formation after 24 hrs by microtiterplate-based assay; format: functional, organism-based
Summary of the method: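 Biofilms of UTI89 formed for 48 h at 37°C without shaking in M9 (1:100 inoculum, triplicate wells). Fresh M9 ± drug (higher of two tested concentrations) then added for 24 h. Biomass stained with 0.1% crystal violet, solubilized in DMSO, read at A562, and expressed relative to untreated controls. Three independent experiments.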

Escherichia coli [7] = details: UTI89, 5637, 2 to 3 ug/ml
Escherichia coli [8] = details: UTI89, Urothelium, 2 mg/kg
Escherichia coli [9] = details: UTI89, Urothelium, 2 mg/kg; remark: listed apart in the source
Escherichia coli [10] = test: Antibacterial activity against uropathogenic Escherichia coli UTI89 isolated from urine samples of infected CBA/J mouse after 24 hrs by disk diffusion assay; format: functional, organism-based
Summary of the method: (§2)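 Urine collected by gentle bladder pressure 2 h after oral dosing of UTI89-infected CBA/J mice. 10 μl spotted on 7-mm filter discs, placed on fresh UTI89 lawns on LB agar. Clearance diameter measured after 24 h at 37°C. Urine drug level calculated from standard curves of discs holding known antibiotic concentrations.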

Escherichia coli [11] = details: UTI89, Urinary bladder, 2 mg/kg
Escherichia coli [12] = test: Antibacterial activity against uropathogenic Escherichia coli UTI89 infected in human 5637 cells assessed as decrease in intracellular bacterial level at 1000 to 3000 ug/ml after 12 hrs by serial dilution method; format: functional, organism-based; summary of the method: as §1
Escherichia coli [13] = test: Antibacterial activity against uropathogenic Escherichia coli UTI89 infected in human 5637 cells assessed as decrease in intracellular bacterial level at 200 to 300 ug/ml after 12 hrs by serial dilution method; format: functional, organism-based; summary of the method: as §1
Escherichia coli [14] = test: Antibacterial activity against uropathogenic Escherichia coli UTI89 infected in human 5637 cells assessed as decrease in intracellular bacterial level at 800 to 1200 ug/ml after 12 hrs by serial dilution method; format: functional, organism-based
Summary of the method: (§3)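 UTI89 was grown 24 h static in LB (type 1 pili) and added to confluent 5637 monolayers at MOI ~15, spun 600 × g for 5 min. After 2 h at 37°C: gentamicin 100 μg/ml for 2 h, then 10 μg/ml for 14 h. Next, 12 h with antibiotic at two concentrations. Lysis in 0.4% Triton X-100, serial-dilution plating; titers relative to 800 μg/ml gentamicin. ≥3 independent assays in triplicate, mean ± SEM.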

Escherichia coli [15] = test: Antibacterial activity against uropathogenic Escherichia coli UTI89 infected in human 5637 cells assessed as decrease in intracellular bacterial level at 300 to 500 ug/ml after 12 hrs by serial dilution method; format: functional, organism-based; summary of the method: as §3
Escherichia coli [16] = test: Antibacterial activity against uropathogenic Escherichia coli UTI89 infected in human 5637 cells assessed as decrease in intracellular bacterial level at 400 to 700 ug/ml after 12 hrs by serial dilution method; format: functional, organism-based; summary of the method: as §1
Escherichia coli [17] = test: Antibacterial activity against uropathogenic Escherichia coli UTI89 infected in human 5637 cells assessed as decrease in intracellular bacterial level at 600 to 1000 ug/ml after 12 hrs by serial dilution method; format: functional, organism-based; summary of the method: as §1
Escherichia coli [18] = test: Antibacterial activity against uropathogenic Escherichia coli UTI89 infected in CBA/J mouse assessed as decrease in bacterial invasion into layers of urothelium at 700 ug/kg, po administered on day 3 postinfection daily for 3 days measured on day 9 post-inoculation; format: functional, organism-based
Escherichia coli [19] = test: Antibacterial activity against uropathogenic Escherichia coli UTI89 infected in CBA/J mouse assessed as decrease in bacterial invasion into layers of urothelium at 700 ug/kg, po administered on day 3 postinfection daily for 3 days measured on day 9 post-inoculation in presence of Triton X-100; format: functional, organism-based
Escherichia coli [20] = test: Antibacterial activity against uropathogenic Escherichia coli UTI89 infected in CBA/J mouse assessed as decrease in bacterial load in bladder at 700 ug/kg, po administered on day 3 postinfection daily for 3 days measured on day 9 post-inoculation; format: functional, organism-based; details: Urinary bladder
Summary of the method: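 Female CBA/J mice, 7–8 weeks old, inoculated transurethrally with ~10^7 CFU UTI89 (24-h static LB culture) in 50 μl PBS. From day 3, one oral gavage daily for 3 days, 50 μl; controls given water. On day 9, bladders homogenized in PBS with 0.025% Triton X-100 and plated on LB agar for CFU. 11 mice from two experiments; Mann-Whitney U test.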

Escherichia coli [21] = test: Antibacterial activity against pGEN-GFP carrying uropathogenic Escherichia coli UTI89 isolated from bladder samples of infected CBA/J mouse assessed as decrease in growth of intracellular bacterial community at 12 ug/ml treated 6 hrs postinfection measured after 18 hrs; format: functional, organism-based
Summary of the method: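 Bladders from female CBA/J mice taken 6 h after transurethral inoculation with GFP(LVA)-plasmid UTI89, then halved, splayed and pinned lumen-up under Ringer solution (pH 7.4). Drug combination added at 12 and 700 μg/ml. GFP-positive IBCs counted by fluorescence stereomicroscopy at set times up to 18 h. n = 8 mice per group; Mann-Whitney U test.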

[22] = Drug level in Escherichia coli UTI89-infected CBA/J mouse urine at 700 ug/kg, po after 2 hrs; format: ADME, organism-based; details: in vivo, 0.7 mg/kg; summary of the method: as §2
Escherichia coli [23] = test: Antibacterial activity against uropathogenic Escherichia coli UTI89 infected in human 5637 cells assessed as decrease in intracellular bacterial level at 12 to 100 ug/ml after 12 hrs by serial dilution method; format: functional, organism-based; summary of the method: as §1
Escherichia coli [24] = test: Antibacterial activity against uropathogenic Escherichia coli UTI89 infected in human 5637 cells assessed as decrease in intracellular bacterial level at 250 to 300 ug/ml after 12 hrs by serial dilution method; format: functional, organism-based; summary of the method: as §1
[25] = Drug level in Escherichia coli UTI89-infected CBA/J mouse urine at 200 ug/kg, sc after 2 hrs; format: ADME, organism-based; details: in vivo, 0.2 mg/kg
Summary of the method: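 Urine was collected 2 h after dosing by gentle bladder pressure. 10-μl aliquots went onto 7-mm sterile filter discs laid on fresh UTI89 lawns on LB agar. Clearance diameters were read after 24 h at 37°C, and levels were calculated from standard curves of discs with known antibiotic concentrations.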

Escherichia coli [26] = test: Antibacterial activity against uropathogenic Escherichia coli UTI89 infected in CBA/J mouse assessed as decrease in bacterial load in bladder at 200 ug/kg, sc administered on day 3 postinfection daily for 3 days measured on day 9 post-inoculation; format: functional, organism-based; details: Urinary bladder
Escherichia coli [27] = test: Antibacterial activity against uropathogenic Escherichia coli UTI89 infected in CBA/J mouse assessed as decrease in bacterial invasion into layers of urothelium at 200 ug/kg, sc administered on day 3 postinfection daily for 3 days measured on day 9 post-inoculation in presence of Triton X-100; format: functional, organism-based
Escherichia coli [28] = test: Antibacterial activity against uropathogenic Escherichia coli UTI89 infected in human 5637 cells assessed as decrease in intracellular bacterial level at 400 to 800 ug/ml after 12 hrs by serial dilution method; format: functional, organism-based; summary of the method: as §3
Escherichia coli [29] = test: Antibacterial activity against uropathogenic Escherichia coli UTI89 infected in CBA/J mouse assessed as decrease in bacterial invasion into layers of urothelium at 200 ug/kg, sc administered on day 3 postinfection daily for 3 days measured on day 9 post-inoculation; format: functional, organism-based

Molecule | Activity 5637 [1] | Activity 5637 [2] | Activity (Escherichia coli [4]) | also measured
NCC[C@H](O)C(=O)N[C@@H]1C[C@H](N)[C@@H](O[C@H]2O[C@H](CN)[C@@H](O)[C@H](O)[C@H]2O)[C@H](O)[C@H]1O[C@H]1O[C@H](CO)[C@@H](O)[C@H](N)[C@H]1O [AMIKACIN] | Toxic | Toxic | Active | inhibition (Escherichia coli [3]): Active
CC1=C(C(=O)O)N2C(=O)[C@@H](NC(=O)[C@H](N)c3ccc(O)cc3)[C@H]2SC1 [CEFADROXIL] | Toxic | Toxic | Active | inhibition (Escherichia coli [5]): Active; Biofilm inhibition activity (Escherichia coli [6]): Active
O=C(O)c1cn(C2CC2)c2cc(N3CCNCC3)c(F)cc2c1=O [CIPROFLOXACIN] | Toxic | Toxic | Active | inhibition (Escherichia coli [7]): Active; inhibition (Escherichia coli [8]): Active; inhibition (Escherichia coli [9]): inactive; Activity (Escherichia coli [10]): Active; inhibition (Escherichia coli [11]): Active
NC[C@H]1O[C@H](O[C@H]2[C@H](O)[C@@H](O[C@H]3O[C@H](CO)[C@@H](O)[C@H](N)[C@H]3O)[C@H](N)C[C@@H]2N)[C@H](O)[C@@H](O)[C@@H]1O [KANAMYCIN] | Toxic | Toxic | Active | inhibition (Escherichia coli [12]): Active
C[C@H]1COc2c(N3CCN(C)CC3)c(F)cc3c(=O)c(C(=O)O)cn1c23.C[C@H]1COc2c(N3CCN(C)CC3)c(F)cc3c(=O)c(C(=O)O)cn1c23.O [LEVOFLOXACIN] | Toxic | Toxic | Active | inhibition (Escherichia coli [13]): Active
CCOc1ccc2ccccc2c1C(=O)N[C@@H]1C(=O)N2[C@@H]1SC(C)(C)[C@@H]2C(=O)O [NAFCILLIN] | Toxic | Toxic | Active | inhibition (Escherichia coli [5]): Active
CCn1cc(C(=O)O)c(=O)c2ccc(C)nc21 [NALIDIXIC ACID] | Toxic | Toxic | Active | inhibition (Escherichia coli [14]): Active
O=C1CN(/N=C/c2ccc([N+](=O)[O-])o2)C(=O)N1 [NITROFURANTOIN] | Toxic | Toxic | Active | inhibition (Escherichia coli [15]): Active
CCn1cc(C(=O)O)c(=O)c2cc(F)c(N3CCNCC3)cc21 [NORFLOXACIN] | Toxic | Toxic | Active | inhibition (Escherichia coli [15]): Active
CC1COc2c(N3CCN(C)CC3)c(F)cc3c(=O)c(C(=O)O)cn1c23 (centres undefined) [OFLOXACIN] | Toxic | Toxic | Active | inhibition (Escherichia coli [16]): Active
CC1(C)S[C@@H]2[C@H](NC(=O)Cc3ccccc3)C(=O)N2[C@H]1C(=O)O [PENICILLIN G] | Toxic | Toxic | Active | inhibition (Escherichia coli [17]): Active; Biofilm inhibition activity (Escherichia coli [6]): Active
C[C@@H]1CN(c2c(F)c(N)c3c(=O)c(C(=O)O)cn(C4CC4)c3c2F)C[C@H](C)N1 [SPARFLOXACIN] | Toxic | Toxic | Active | inhibition (Escherichia coli [18]): inactive; inhibition (Escherichia coli [19]): Active; inhibition (Escherichia coli [20]): Active; Activity (Escherichia coli [10]): Active; Biofilm inhibition activity (Escherichia coli [6]): Active; inhibition (Escherichia coli [21]): Active; Drug uptake [22]: 0.3 µg/mL; inhibition (Escherichia coli [23]): Active
CN(C)[C@@H]1C(O)=C(C(N)=O)C(=O)[C@@]2(O)C(O)=C3C(=O)c4c(O)cccc4[C@@](C)(O)[C@H]3C[C@@H]12 [TETRACYCLINE] | Toxic | Toxic | Active | inhibition (Escherichia coli [24]): Active
GENTAMICIN [listing 1 of 2 here] | Toxic | Toxic | – | Drug uptake [25]: 2 mg/mL
GENTAMICIN [listing 2 of 2 here] | – | – | Active | inhibition (Escherichia coli [26]): inactive; inhibition (Escherichia coli [27]): Active; inhibition (Escherichia coli [28]): Active; inhibition (Escherichia coli [29]): inactive; Activity (Escherichia coli [10]): Active
